A short description of experiment [1]: Ratio of binding affinity of eNOS to nNOS. The gist of the method: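 Ratio of apparent Ki values (eNOS Ki over nNOS Ki). Recombinant bovine eNOS and nNOS were isolated from E. coli expression. NO formation was followed by the hemoglobin capture assay with 10 µM L-arginine and at least three inhibitor concentrations.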
Experiment [2] in a line: Binding affinity against bovine brain nNOS (neuronal).
Experiment [3] deals with T1, Nitric oxide synthase 3 (Bos taurus, UniProt P29473).
T1 sequence (P29473 whole entry): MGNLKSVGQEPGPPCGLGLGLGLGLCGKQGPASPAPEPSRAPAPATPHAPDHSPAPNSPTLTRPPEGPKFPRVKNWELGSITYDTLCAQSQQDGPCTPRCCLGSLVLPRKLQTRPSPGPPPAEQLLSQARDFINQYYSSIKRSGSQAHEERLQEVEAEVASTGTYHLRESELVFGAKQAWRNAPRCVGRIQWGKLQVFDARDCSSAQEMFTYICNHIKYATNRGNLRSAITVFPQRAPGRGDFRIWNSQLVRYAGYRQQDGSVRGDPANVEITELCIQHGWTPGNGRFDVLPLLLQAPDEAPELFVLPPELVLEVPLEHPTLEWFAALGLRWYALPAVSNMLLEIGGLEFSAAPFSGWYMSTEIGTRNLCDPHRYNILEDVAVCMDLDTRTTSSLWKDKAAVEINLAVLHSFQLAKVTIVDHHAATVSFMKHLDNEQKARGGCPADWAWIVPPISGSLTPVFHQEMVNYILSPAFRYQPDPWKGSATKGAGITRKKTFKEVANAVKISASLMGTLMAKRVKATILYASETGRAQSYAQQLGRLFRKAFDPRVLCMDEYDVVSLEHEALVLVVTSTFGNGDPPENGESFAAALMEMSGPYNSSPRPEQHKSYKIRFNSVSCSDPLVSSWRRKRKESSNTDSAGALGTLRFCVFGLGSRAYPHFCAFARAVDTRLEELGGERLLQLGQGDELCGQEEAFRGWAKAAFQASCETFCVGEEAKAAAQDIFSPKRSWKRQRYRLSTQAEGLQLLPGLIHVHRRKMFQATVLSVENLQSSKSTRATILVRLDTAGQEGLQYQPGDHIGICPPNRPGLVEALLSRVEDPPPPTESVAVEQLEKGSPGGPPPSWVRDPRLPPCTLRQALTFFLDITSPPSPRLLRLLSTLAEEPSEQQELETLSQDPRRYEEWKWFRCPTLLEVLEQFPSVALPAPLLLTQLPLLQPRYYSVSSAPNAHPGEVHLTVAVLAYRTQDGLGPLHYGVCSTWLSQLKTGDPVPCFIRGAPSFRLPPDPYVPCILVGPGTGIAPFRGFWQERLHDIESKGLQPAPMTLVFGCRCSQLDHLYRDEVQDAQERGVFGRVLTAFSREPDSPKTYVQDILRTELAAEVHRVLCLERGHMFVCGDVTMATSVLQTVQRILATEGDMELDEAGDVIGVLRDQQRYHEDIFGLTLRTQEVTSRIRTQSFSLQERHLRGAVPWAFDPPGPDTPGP

In experiment [4] the target is T2, Nitric oxide synthase, inducible (Mus musculus, UniProt P29477).
T2 sequence (P29477 whole entry): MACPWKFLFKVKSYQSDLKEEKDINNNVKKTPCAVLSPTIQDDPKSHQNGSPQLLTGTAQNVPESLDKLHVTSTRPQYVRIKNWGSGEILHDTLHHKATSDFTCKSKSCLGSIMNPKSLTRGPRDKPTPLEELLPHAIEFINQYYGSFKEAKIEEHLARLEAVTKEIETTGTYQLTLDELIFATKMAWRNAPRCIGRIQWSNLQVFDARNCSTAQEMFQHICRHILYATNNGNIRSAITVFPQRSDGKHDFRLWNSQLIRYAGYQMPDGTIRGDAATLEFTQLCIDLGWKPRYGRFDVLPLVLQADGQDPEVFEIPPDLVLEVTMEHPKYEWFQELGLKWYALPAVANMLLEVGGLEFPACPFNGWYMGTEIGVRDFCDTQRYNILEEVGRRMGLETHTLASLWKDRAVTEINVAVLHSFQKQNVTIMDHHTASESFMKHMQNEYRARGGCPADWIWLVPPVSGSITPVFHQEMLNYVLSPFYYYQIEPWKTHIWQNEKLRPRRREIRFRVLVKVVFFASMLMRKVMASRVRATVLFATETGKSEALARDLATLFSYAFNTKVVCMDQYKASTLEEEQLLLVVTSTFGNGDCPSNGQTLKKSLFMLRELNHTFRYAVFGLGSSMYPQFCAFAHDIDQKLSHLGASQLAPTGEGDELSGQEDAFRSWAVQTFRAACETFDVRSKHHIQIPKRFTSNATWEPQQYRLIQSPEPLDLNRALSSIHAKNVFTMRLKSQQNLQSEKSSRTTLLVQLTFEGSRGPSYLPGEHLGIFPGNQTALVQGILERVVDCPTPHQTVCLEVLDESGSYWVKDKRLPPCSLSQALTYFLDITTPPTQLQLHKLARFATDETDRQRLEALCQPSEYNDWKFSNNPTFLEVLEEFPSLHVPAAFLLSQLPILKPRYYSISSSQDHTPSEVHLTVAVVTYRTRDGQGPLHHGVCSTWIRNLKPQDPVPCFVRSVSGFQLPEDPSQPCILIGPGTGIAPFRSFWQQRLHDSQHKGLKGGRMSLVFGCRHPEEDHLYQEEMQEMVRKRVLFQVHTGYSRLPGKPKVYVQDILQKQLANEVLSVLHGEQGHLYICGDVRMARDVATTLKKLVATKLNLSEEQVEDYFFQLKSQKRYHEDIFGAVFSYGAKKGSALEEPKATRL

Non-standard residues stand in square brackets, D forms with d. Residues, ends and D or L forms follow the SMILES beside them. *: point of attachment. Arg(NO2) = N=C(NCCC[C@H](N)C(=O)O)N[N+](=O)[O-]; NMeDab = CN[C@@H](CCN)C(=O)O; Orn = NCCC[C@H](N)C(=O)O; Dab = NCC[C@H](N)C(=O)O; Cbz = O=C(OCc1ccccc1)*; OtBu = CC(C)(C)O*

Consider `NCCCCNC(=O)[C@@H](N)CCC/N=C(\N)N[N+](=O)[O-]`, for which the Ratio in experiment [1] turned out to be 200. In general, Ki refers to a dissociation constant, usually derived from enzyme kinetics or from competition with a known ligand. A high value points to lower affinity. In experiment [2], `NCCCC[C@H](NC(=O)[C@@H](N)CCC/N=C(\N)N[N+](=O)[O-])C(N)=O` (H-[Arg(NO2)]-Lys-NH2) came in with a Ki of 0.45 µM.

Turning to `N=C(NCCC[C@H](N)C(=O)N(CCN)CC(N)=O)N[N+](=O)[O-]`, the Ki in experiment [3] is 55.5 µM; in experiment [4], 760 µM. Take `CC(C)(C)OC(=O)[C@H](CCN)NC(=O)[C@@H](N)CCCNC(=N)N[N+](=O)[O-]` (H-[Arg(NO2)]-[Dab]-OtBu): the results for the Ki in experiment [3] and in experiment [4] were 288 µM and 413 µM, respectively. Taken in the same sequence, the figures for `CC(=O)N[C@@H](CCCNC(=N)N[N+](=O)[O-])C(=O)N[C@@H](CCN)C(N)=O` (Ac-[Arg(NO2)]-[Dab]-NH2) were 263 µM and 2600 µM. `NCC[C@H](NC(=O)[C@H](CCC/N=C(\N)N[N+](=O)[O-])NC(=O)OCc1ccccc1)C(N)=O` (Cbz-[Arg(NO2)]-[Dab]-NH2): in experiment [1], the Ratio came out at 16. In the case of `COC(=O)[C@H](CCN)NC(=O)[C@@H](N)CCCNC(=N)N[N+](=O)[O-]` (H-[Arg(NO2)]-[Dab]-OMe), the Ki in experiment [3] was found to be 463 µM; in experiment [4], 27 µM.

For `N=C(NCCC[C@H](N)C(=O)NCCCN)N[N+](=O)[O-]`, the figures for the Ki in experiment [3] and in experiment [4] were 213 µM and 118 µM, respectively. For `CN(C(=O)[C@@H](N)CCC/N=C(\N)N[N+](=O)[O-])[C@@H](CCCCN)C(N)=O`, the Ratio in experiment [1] came to 86. Moreover, the results for the Ki in experiment [3] and in experiment [4] were 631 µM and 1900 µM, respectively. Consider `CN(C(=O)[C@@H](N)CCCNC(=N)N[N+](=O)[O-])[C@@H](CCN)C(N)=O` (H-[Arg(NO2)]-[NMeDab]-NH2), for which the Ki in experiment [3] amounted to 95 µM; in experiment [4] it was 340 µM. Turning to `N=C(NCCC[C@H](N)C(=O)NCCCCN)N[N+](=O)[O-]`, the Ki amounted to 70 µM in experiment [3] and 108 µM in experiment [4]. For the molecule `NCCCN(CC(N)=O)C(=O)[C@@H](N)CCC/N=C(\N)N[N+](=O)[O-]`, the Ratio in experiment [1] amounted to 3.5.

Regarding `NCCC[C@H](NC(=O)[C@@H](N)CCC/N=C(/N)N[N+](=O)[O-])C(N)=O` (H-[Arg(NO2)]-[Orn]-NH2), the Ki in experiment [2] amounted to 0.33 µM. `N=C(NCCC[C@H](N)C(=O)NCCN)N[N+](=O)[O-]`: the figures for the Ki in experiment [3] and in experiment [4] were 199 µM and 100 µM, respectively. For `CN(C(=O)[C@@H](N)CCC/N=C(\N)N[N+](=O)[O-])[C@@H](CCN)C(N)=O`, the Ratio in experiment [1] was 40. As for `NCCCCN(CC(N)=O)C(=O)[C@@H](N)CCC/N=C(\N)N[N+](=O)[O-]`, in experiment [1], the Ratio was found to be 4. Besides, the Ki in experiment [3] is 197 µM; in experiment [4], 1100 µM. Turning to `NCCN(CC(N)=O)C(=O)[C@@H](N)CCC/N=C(\N)N[N+](=O)[O-]`, the Ratio in experiment [1] amounted to 3. Take `NCC[C@H](NC(=O)[C@@H](N)CCC/N=C(\N)N[N+](=O)[O-])C(=O)O` (H-[Arg(NO2)]-[Dab]-OH): the Ratio in experiment [1] is 3.5. Turning to `N=C(NCCC[C@H](NC(=O)OCc1ccccc1)C(=O)N[C@@H](CCN)C(N)=O)N[N+](=O)[O-]` (Cbz-[Arg(NO2)]-[Dab]-NH2), the Ki came to 827 µM in experiment [3] and 1600 µM in experiment [4].

With `CC(C)(C)OC(=O)[C@H](CCN)NC(=O)[C@@H](N)CCC/N=C(\N)N[N+](=O)[O-]` (H-[Arg(NO2)]-[Dab]-OtBu), the Ratio in experiment [1] came to 28. Turning to `CC(=O)N[C@@H](CCC/N=C(\N)N[N+](=O)[O-])C(=O)N[C@@H](CCN)C(N)=O` (Ac-[Arg(NO2)]-[Dab]-NH2), the Ratio in experiment [1] amounted to 9. Turning to `CN(C(=O)[C@@H](N)CCC/N=C(\N)N[N+](=O)[O-])[C@@H](CCCN)C(N)=O`, the Ratio in experiment [1] came out at 135. The values for the Ki in experiment [3] and in experiment [4] were 623 µM and 1300 µM, respectively. `NCCCNC(=O)[C@@H](N)CCC/N=C(\N)N[N+](=O)[O-]`: the Ratio in experiment [1] is 163. With `N=C(NCCC[C@H](N)C(=O)N[C@@H](CCN)C(=O)O)N[N+](=O)[O-]` (H-[Arg(NO2)]-[Dab]-OH), the Ki in experiment [3] was determined as 98 µM; in experiment [4], 1210 µM. Take `NCCNC(=O)[C@@H](N)CCC/N=C(\N)N[N+](=O)[O-]`: in experiment [1], the Ratio was 368. Same read-out and setting: the result for `COC(=O)[C@H](CCN)NC(=O)[C@@H](N)CCC/N=C(\N)N[N+](=O)[O-]` (H-[Arg(NO2)]-[Dab]-OMe) reads 798. For the molecule `N=C(NCCC[C@H](N)C(=O)N(CCCN)CC(N)=O)N[N+](=O)[O-]`, the Ki in experiment [3] worked out at 108 µM; in experiment [4] it was 1000 µM.

The values above are taken from ChEMBL document CHEMBL1133106, “Synthesis and evaluation of peptidomimetics as selective inhibitors and active site probes of nitric oxide synthases” (J Med Chem, 2000).
